Laboratory results as given in ChEMBL document CHEMBL4808183, “Betulonic Acid Derivatives Interfering with Human Coronavirus 229E Replication via the nsp15 Endoribonuclease” (J Med Chem, 2021).
Activity calls are given as the source filed them. The calls are words filed in the database; no cut-off is given here.

Legend:
[1] = (§1) Antiviral activity against Human coronavirus 229E infected in human embryonic lung fibroblast cells assessed as reduction in virus-induced cytopathic effect incubated for 5 days by MTS cell viability assay; format: functional, cell-based; conditions: 120 h
In short: (§2)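 Confluent HEL cell cultures given serial compound dilutions together with HCoV-229E at MOI 100 and held 5 days at 35 °C. Virus-induced CPE was scored by microscopy. MTS reagent was then added and absorbance at 490 nm read 24 h later. EC50 was taken from the MTS or microscopic read-out and CC50 from MTS. SI = CC50/EC50, both by MTS. Mean ± SEM of three independent experiments.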

[2] = Antiviral activity against Human coronavirus 229E infected in human embryonic lung fibroblast cells assessed as reduction in virus-induced cytopathic effect incubated for 5 days by microscopy; format: functional, cell-based; conditions: 120 h; in short: as §2
[3] = Cytotoxicity against mock-infected human embryonic lung fibroblast cells incubated for 5 days by MTS assay; format: cell-based; conditions: time 5 day; in short: as §2
[4] = as §1, with “Selectivity index, ratio of CC50 for cytotoxicity against mock-infected human embryonic lung fibroblast cells incubated for 5 days by MTS assay to EC50 for antiviral” for “Antiviral”; format: toxicity, cell-based; conditions: time 5 day, read-out: Ratio CC50/EC50; in short: as §2
[5] = tested on: Human immunodeficiency virus; test: Antiviral activity against HIV; format: functional, organism-based
[6] = tested on: Herpes simplex virus unknown type; test: Antiviral activity against Herpes simplex virus; format: functional
Vaccinia virus = test: Antiviral activity against Vaccinia virus; format: functional, organism-based; conditions: Orthopoxvirus vaccinia
Human adenovirus 2 = test: Antiviral activity against Adenovirus; format: functional
[7] = tested on: Vesicular stomatitis virus; test: Antiviral activity against Vesicular stomatitis virus; format: functional, organism-based
Coxsackievirus B4 = test: Antiviral activity against Coxsackie B4 virus; format: functional, organism-based
[8] = tested on: Respiratory syncytial virus; test: Antiviral activity against Respiratory syncytial virus; format: functional, organism-based
Human respirovirus 3 = test: Antiviral activity against Parainfluenza-3 virus; format: functional, organism-based
Reovirus sp. = test: Antiviral activity against Reovirus-1; format: functional, organism-based
Sindbis virus = test: Antiviral activity against Sindbis virus; format: functional, organism-based
Punta Toro virus = test: Antiviral activity against Punta Toro virus; format: functional, organism-based
Yellow fever virus = test: Antiviral activity against Yellow fever virus; format: functional, organism-based
Influenza A virus = test: Antiviral activity against Influenza virus; format: functional

Compound	EC50 [1]	EC50 [2]	CC50 at 120 h [3]	selectivity ratio at 120 h [4]	Activity [5]	Activity [6]	Activity (Vaccinia virus)	Activity (Human adenovirus 2)	Activity [7]	Activity (Coxsackievirus B4)	Activity [8]	Activity (Human respirovirus 3)	Activity (Reovirus sp.)	Activity (Sindbis virus)	Activity (Punta Toro virus)	Activity (Yellow fever virus)	Activity (Influenza A virus)
C=C(C)[C@@H]1CC[C@]2(C(=O)O)CC[C@]3(C)[C@H](CC[C@@H]4[C@@]5(C)Cc6nnn(Cc7cccc8[nH]ccc78)c6C(C)(C)[C@@H]5CC[C@]43C)[C@@H]12	0.092 µM	100 nM	2.4 µM	27	inactive	inactive	inactive	inactive	inactive	inactive	inactive	inactive	inactive	inactive	inactive	inactive	inactive
C=C(C)[C@@H]1CC[C@]2(C(=O)O)CC[C@]3(C)[C@H](CC[C@@H]4[C@@]5(C)Cc6nnn(CCO)c6C(C)(C)[C@@H]5CC[C@]43C)[C@@H]12	3.3 µM	2200 nM	4.9 µM	1.5	inactive	inactive	inactive	inactive	inactive	inactive	inactive	inactive	inactive	inactive	inactive	inactive	inactive
C=C(C)[C@@H]1CC[C@]2(C(=O)O)CC[C@]3(C)[C@H](CC[C@@H]4[C@@]5(C)Cc6nnn(Cc7cc(OC)c(OC)c(OC)c7)c6C(C)(C)[C@@H]5CC[C@]43C)[C@@H]12	1.9 µM	1600 nM	10 µM	5	inactive	inactive	inactive	inactive	inactive	inactive	inactive	inactive	inactive	inactive	inactive	inactive	inactive
C=C(C)[C@@H]1CC[C@]2(C(=O)O)CC[C@]3(C)[C@H](CC[C@@H]4[C@@]5(C)Cc6nn[nH]c6C(C)(C)[C@@H]5CC[C@]43C)[C@@H]12	4.3 µM	3400 nM	8.3 µM	1.9	inactive	inactive	inactive	inactive	inactive	inactive	inactive	inactive	inactive	inactive	inactive	inactive	inactive
C=C(C)[C@@H]1CC[C@]2(C(=O)O)CC[C@]3(C)[C@H](CC[C@@H]4[C@@]5(C)Cc6nnn(Cc7ccc(C)cc7)c6C(C)(C)[C@@H]5CC[C@]43C)[C@@H]12	6.2 µM	3300 nM	57 µM	9	inactive	inactive	inactive	inactive	inactive	inactive	inactive	inactive	inactive	inactive	inactive	inactive	inactive
